Screens as filed in PubChem BioAssay.
Compounds with a hit are over-represented: about 2% of the library has one in this group of screens.
Hck-Nef inh – blocks Nef-activated human Hck kinase | inhibition, % at 20 µM | 220,000 tested, 0.68% active | Recombinant Hck-YEEI plus Nef, Z-Lyte FRET kinase assay;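 active = Hck-Nef kinase inhibition above about 50%, limit read from the data; inactive = inhibition below that limit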;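 also: 0% = DMSO with Hck plus Nef and 100% = Hck alone without Nef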
Target sequence (P08631 whole entry, looked up): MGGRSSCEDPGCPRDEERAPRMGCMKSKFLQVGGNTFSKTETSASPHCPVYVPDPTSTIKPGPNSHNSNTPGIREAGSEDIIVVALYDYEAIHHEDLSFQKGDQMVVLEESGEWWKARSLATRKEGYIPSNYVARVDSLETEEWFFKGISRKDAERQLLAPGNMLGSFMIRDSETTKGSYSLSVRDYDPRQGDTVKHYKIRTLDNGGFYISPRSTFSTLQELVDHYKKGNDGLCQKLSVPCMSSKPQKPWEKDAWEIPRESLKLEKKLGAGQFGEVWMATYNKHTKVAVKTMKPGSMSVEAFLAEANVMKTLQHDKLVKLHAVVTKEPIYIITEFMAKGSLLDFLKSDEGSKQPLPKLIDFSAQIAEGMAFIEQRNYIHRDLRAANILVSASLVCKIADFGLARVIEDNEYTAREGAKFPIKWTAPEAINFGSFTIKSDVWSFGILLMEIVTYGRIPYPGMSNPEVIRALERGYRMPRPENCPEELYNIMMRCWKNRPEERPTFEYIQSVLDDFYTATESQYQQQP
14-3-3 Bad PPI – disrupts binding of bovine 14-3-3 zeta to phospho-Bad peptide. P63103. TR-FRET 14-3-3zeta/Dy647-pBad peptide displacement, 1 h. inhibition, % at 21.7 µM. 220,000 tested, 0.71% active. AID 781;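 active = inhibition above about 70%, limit read from the data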;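 also: 0% = full 14-3-3 plus peptide FRET controls and 100% = background without 14-3-3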
p47phox inh – blocks human p47phox regulatory protein of NADPH oxidases; P14598; p47phox/p22phox peptide binding, fluorescence polarization, 2 h; inhibition, % at 24.7 µM; 220,000 tested, 0.53% active;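 also: 0% = p47phox with labelled peptide and 100% = labelled peptide alone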
Diaphorase act – counter-screen for diaphorase-based assays: diaphorase activators and chemical reducers. Diaphorase/resazurin coupled assay, resorufin fluorescence, 16 min; hits give high values; 1 = vehicle wells, 0 = NADH-free wells. activation factor at 20 µM. 190,000 tested, 0.005% active. AID 1229;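 active = diaphorase activity raised at least twofold by the compound at 20 µM; inactive = activation factor below 2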
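Material: bacterial diaphorase enzyme (C. kluyveri); amount: enzyme 0.07 U/mL final; reagent: NADH substrate 0.114 mM plus resazurin dye 0.1 mM, final; doses: single compound dose of 20 µM, 1% DMSO final; timing: 16 min enzyme reaction, ambient temperature; measured by: fluorescence of resorufin, 544 nm excitation, 590 nm emission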
eIF4E 4G PPI – eIF4E/eIF4G interaction inhibition in translation initiation | P63073+Q04637 | TR-FRET eIF4E-eIF4GI(517-606) binding, 2 h | 220,000 tested, 0.37% active | inhibition, % at 21.7 µM;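 also: 0% = full FRET control wells and 100% = background wells lacking eIF4GI fragment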
* = called active by the depositor; nt = no result given; + = active, no number; ! = a repeat was not active; [ ] = another dose, or the depositor's remark.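 The calls were made as follows, unless noted: active = inhibition above about 30% (limit read from the data); inactive = the rest.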

SMILES	Hck-Nef inh	14-3-3 Bad PPI	p47phox inh	Diaphorase act	eIF4E 4G PPI
COc1ccc2c(c1)nc(SCC(=O)C(C)(C)C)n2C	1	73*	-8	1	-5
CCOC(=O)C1(CCOC)CCN(Cc2nc(C(C)C)cs2)CC1	20	-4	-4	0.9	-3
CN(C)c1ncc(C2=C(Cl)C(=O)C(N3CCCC3)=C(Cl)C2=O)s1	0	79*[fluorescence artefact?]	1	nt	53*[fluorescence artefact?]
O=C(c1ccco1)N1CCN(C(c2ccc(F)cc2)c2nnnn2Cc2cccs2)CC1 (configuration not stated)	1	90*	-11	0.8	7
Cc1ccc([N+](=O)[O-])cc1N=Cc1ccc(Br)s1	-1	74*	-13	0.8	2
COc1ccccc1NC(=O)CN(Cc1ccco1)C(=O)c1cc2ccccc2o1	19	-5	-3	0.9	1
O=c1c2ccccc2nc2c3ccccc3c(Cl)nn12	19	-6	-5	nt	1
COc1ccc2c(c1)nc(SCC(=O)c1cccs1)n2C	0	71*	-4	0.9	10
Cc1cc(-c2nnc(-c3cccc(Cl)c3)o2)no1	3	-4	-13	nt	1
O=C(Nc1ccc(CN2CCOCC2)cc1)c1ccc(-c2cccc(Cl)c2)o1	1	32	-25	0.9	5
C/C=C/c1ccc(OCCCCOc2ccccc2F)c(OC)c1	1	-21	-17	0.9	2
O=C(O)CCN1C(=O)c2ccc(NC(=O)C(c3ccccc3)c3ccccc3)cc2C1=O	18	-1	-23	nt	71*
C=C(C)Cn1cnc2c(oc3nc4c(cc32)CCCC4)c1=O	8	-3	1	nt	-3
COc1cccc2cc(C(=O)NNC(=O)c3ccc(Br)cc3)c(=O)oc12	19	59	37*	1.1	14
S=C(Nc1ccc(Nc2ccccc2)cc1)Nc1ccccn1	94*	-9	-16	0.8	1
S=C(NCc1ccccc1)N1CCN(C2CCCCC2)CC1	25	-3	-3	nt	-8
COC(=O)c1ccc(NC(=S)NC2c3ccccc3CC2O)cc1 (configuration not stated)	24	-5	-4	0.6	-1
COC(=O)c1ccc2c(=O)n(Cc3ccco3)c(SCC(=O)Nc3cc(C)on3)nc2c1	34	-1	0	1	-6
O=C(Nc1ccc(N2CCCCC2)cc1)c1cc([N+](=O)[O-])cc([N+](=O)[O-])c1	25	-3	2	1	2
c1ccc2[nH]c(-c3ccnc4ccccc34)nc2c1	-7	1	+!	1	49*![fluorescence artefact?]
Cc1noc(C)c1COc1ccc(C(=O)Nc2cccnc2)cc1	34	79*	15	1.1	9
CCn1c(SCC(=O)c2ccc(O)c(O)c2)nnc1-c1ccccc1OC	-1	-18	70*	0.6	1
O=C(Nn1cnnc1)c1cc(-c2cccc(Br)c2)nc2ccccc12	25	-2	-22	nt	-1
COc1cc(/C=C2\SC(c3ccc(C)cc3)=NC2=O)cc(OC)c1O	2	-8	-58	0.3	7
CCOc1ccc(/C=C2\SC(=S)N(C(C(=O)O)c3ccccc3)C2=O)cc1OC (configuration not stated)	28	6	-19	nt	2
SMILES	Hck-Nef inh	14-3-3 Bad PPI	p47phox inh	Diaphorase act	eIF4E 4G PPI
NC(N)=N/N=C/c1ccc(OCc2ccccc2)cc1	3	-15	-17	1.2	6
Cc1cc(C)c(C)c(S(=O)(=O)N2CCN(c3ccc(O)cc3)CC2)c1C	13	-6	-11	0.7	1
COc1ccc(-c2ccc3c(N)c(C(=O)c4ccc(OC)c(OC)c4)sc3n2)cc1	3	86*[fluorescence artefact?]	13	0.9	14
Cc1ccc(C(C)C)c(OCC(=O)N/N=C/c2cccn2C)c1	16	-1	-5	nt	1
CCCCN(C)C(=O)c1cc2cc3ccc(OC)cc3nc2s1	-2	84*[fluorescence artefact?]	-4	0.8	1
Cc1ccc(N=c2ssnc2Cl)cc1	-1	46	8	0.8	72*[fluorescence artefact?]
O=C(CSc1nc(C2CCCCC2)n(-c2ccccc2)n1)NCCN1C(=O)CSC1=O	0	19	1	1	-2
Cc1ccc(/C=C\c2nccc3c2[nH]c2ccccc23)cc1	59*	3	-33	0.7	2
O=C(N/N=C/c1ccc([N+](=O)[O-])o1)c1cc2c(ccc3ccccc32)o1	30	93*	30*	0.8	38*
Cc1ccc(CN2CCN(CC3CC4C=CC3C4)CC2)cc1 (configuration not stated)	1	72*	-12	0.9	11
CN(C)Cc1cc(O)c(CN(C)C)cc1O	-160	9	37*	nt	16
COc1ccc(C(C)=O)cc1COC(=O)CNC(=O)c1ccc(F)cc1	5	2	-14	1	17
Cc1ccc(Nc2nc(NCc3ccco3)c3ccccc3n2)cc1	-15	11	-8	1.3	-1
Cc1nnc(SCc2ccccc2)[nH]c1=O	16	-1	-4	1	-2
O=C(N/N=C\c1cccc(F)c1)c1ccc(Cn2cc(Br)c([N+](=O)[O-])n2)o1	25	-6	-5	0.9	1
CCCCc1cc(=O)oc2cc(OCC(=O)N(CC)CC)c(Cl)cc12	3	11	-12	0.9	2
O=C(NC1CCCCCCC1)c1ccc2c(c1)OCO2	1	5	7	0.8	32*
Oc1ccc(N=Cc2ccc(O)c(O)c2)cc1	3	86*[fluorescence artefact?]	18	0.4	19
O=C1CCCC2=C1C(c1ccco1)Nc1ccc3ccccc3c12 (configuration not stated)	14	72*[fluorescence artefact?]	6	0.6	21
O=Cc1cn(-c2ccccc2)nc1-c1cc2cc(O)ccc2oc1=O	52*	47	-65	0.9	-6
CC(NC(=O)CCl)c1ccccc1Br (configuration not stated)	9	-5	8	nt	-8
O=C(Nc1ccc(F)cc1)c1ccc(-n2ccnc2)nc1	0	86*	-3	0.9	8
CC1=C(C#N)C(=O)N(C2CCS(=O)(=O)C2)C(=O)/C1=C\c1ccc(C)o1 (configuration not stated)	20	20	-21	nt	38*
Cc1ccc(Oc2nc3c(C)cccn3c(=O)c2/C=C(\C#N)C(N)=O)cc1	10	-3	-9	nt	41*
CC1CN=C(N(C(=S)Nc2ccccc2)c2cccc(C(F)(F)F)c2)S1 (configuration not stated)	8	6	-4	nt	-9
CSc1nc(=O)n2cccc(C)c2n1	3	97*[fluorescence artefact?]	-13	1	-4
Cc1cc(Br)ccc1NC(=S)N1CCOCC1	15	-4	3	nt	-4
COc1ccc(C2NCCc3c2[nH]c2ccccc32)cc1CSc1nc2ccccc2s1 (configuration not stated)	6	69	58*	1.3	18
COc1ccc(C(=O)c2sc3nc(-c4ccccc4)ccc3c2N)cc1OC	-2	84*[fluorescence artefact?]	30*	0.9	2
Cn1nc(N)c2c(-c3ccc(Cl)cc3)c(C#N)c(N)nc21	6	8	62*	0.9	-6
